Measurements published in ChEMBL document CHEMBL1156597, “Structure-activity relationship of kahalalide F synthetic analogues” (J Med Chem, 2008).

Legend:
SK-MEL-28 = assay: Cytotoxicity against human SK-MEL-28 cells after 48 hrs by SRB assay; type: functional, cell-based; conditions: Homo sapiens, SK-MEL-28, 48 h; for CC50: read-out: LC50 (the source's name)
Method in brief: (§1)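 Cells grown in RPMI 1640 with 10% FBS and penicillin/streptomycin at 37 °C and 5% CO₂, trypsinized, then seeded at 5 × 10³/well. After 18 h drug-free attachment, samples in DMSO/EtOH/PBS (0.5:0.5:99) were added for 48 h continuous exposure. Cells were fixed with cold TCA (1 h, 4 °C) and stained with SRB (10 min). Tris-solubilized stain read at 490 nm. Triplicate wells, mean ± SD; GI₅₀ derived.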

A549 = assay: Cytotoxicity against human A549 cells after 48 hrs by SRB assay; type: functional, cell-based; conditions: Homo sapiens, A549, 48 h; for GI50: read-out: GI50; method in brief: as §1
DU-145 = assay: Cytotoxicity against human DU145 cells after 48 hrs by SRB assay; type: functional, cell-based; conditions: Homo sapiens, DU-145, 48 h; for CC50: read-out: LC50 (the source's name); method in brief: as §1
[1] = Cytotoxicity against human IGROV-ET cells after 48 hrs by SRB assay; type: functional; conditions: for CC50: read-out: LC50 (the source's name); method in brief: as §1
LoVo = assay: Cytotoxicity against human LoVo cells after 48 hrs by SRB assay; type: functional; conditions: for CC50: read-out: LC50 (the source's name)
LNCaP = assay: Cytotoxicity against human LNcaP cells after 48 hrs by SRB assay; type: functional; conditions: for CC50: read-out: LC50 (the source's name); method in brief: as §1
PANC-1 = assay: Cytotoxicity against human PANC1 cells after 48 hrs by SRB assay; type: functional; conditions: PANC-1, 48 h; for CC50: read-out: LC50 (the source's name); method in brief: as §1
[2] = Cytotoxicity against human HeLa-APL cells after 48 hrs by SRB assay; type: functional; method in brief: as §1
HeLa = assay: Cytotoxicity against human HeLa cells after 48 hrs by SRB assay; type: functional; conditions: for CC50: read-out: LC50 (the source's name); method in brief: as §1
HT-29 = assay: Cytotoxicity against human HT29 cells after 48 hrs by SRB assay; type: functional, cell-based; conditions: Homo sapiens, HT-29, 48 h; for CC50: read-out: LC50 (the source's name); method in brief: as §1
[3] = Cytotoxicity against human IGROV cells after 48 hrs by SRB assay; type: functional; conditions: for CC50: read-out: LC50 (the source's name); method in brief: as §1
K562 = assay: Cytotoxicity against human K562 cells after 48 hrs by SRB assay; type: functional; conditions: K562, 48 h; for CC50: read-out: LC50 (the source's name); method in brief: as §1
SK-BR-3 = assay: Cytotoxicity against human SKBR3 cells after 48 hrs by SRB assay; type: functional; conditions: SK-BR-3, 48 h; for CC50: read-out: LC50 (the source's name); for GI50: read-out: GI50; method in brief: as §1

Row | Compound | CC50 (SK-MEL-28) [nM] | LC50 (A549) [nM] | CC50 (DU-145) [nM] | CC50 [1] [nM] | CC50 (LoVo) [nM] | GI50 (LNCaP) [nM] | TGI (LNCaP) [nM] | CC50 (LNCaP) [nM] | CC50 (PANC-1) [nM] | LC50 (concentration giving 50% net cell kill) [2] [nM] | CC50 (HeLa) [nM] | CC50 (HT-29) [nM] | CC50 [3] [nM] | CC50 (K562) [nM] | CC50 (SK-BR-3) [nM] | GI50 (SK-MEL-28; read-out: GI50) [nM] | GI50 (LoVo) [nM] | TGI (LoVo) [nM] | TGI (SK-BR-3) [nM] | GI50 (SK-BR-3) [nM] | also measured
1 | C/C=C1\NC(=O)[C@H](Cc2ccccc2)NC(=O)[C@@H](C(C)C)NC(=O)[C@@H]([C@H](C)CC)NC(=O)[C@H](NC(=O)[C@H](NC(=O)[C@H](CCCN)NC(=O)[C@H]2CCCN2C(=O)[C@H](NC(=O)[C@@H]2CCCN2C(=O)[C@@H](NC(=O)[C@H](NC(=O)CCCC(C)C)C(C)C)[C@@H](C)O)C(C)C)[C@H](C)CC)[C@H](C)OC(=O)[C@H](C(C)C)NC1=O | 1440 | 1910 | 1650 | 703 | 4790 | 347 | 3240 | 1540 | 2540 | 1320 | 1040 | 887 | 632 | 2440 | 2780 | – | – | – | – | – | –
2 | C/C=C1\NC(=O)[C@H](Cc2ccccc2)NC(=O)[C@@H](C(C)C)NC(=O)[C@@H]([C@H](C)CC)NC(=O)[C@H](NC(=O)[C@H](NC(=O)[C@H](CCCN)NC(=O)[C@H]2CCCN2C(=O)[C@H](NC(=O)[C@@H](NC(=O)[C@@H](NC(=O)[C@H](NC(=O)c2ccccc2)C(C)C)[C@@H](C)O)C(C)C)C(C)C)[C@H](C)CC)[C@H](C)OC(=O)[C@H](C(C)C)NC1=O | 901 | 1120 | 1040 | 436 | 573 | 1190 | 1370 | 1540 | 2540 | 834 | 732 | 508 | 3910 | 2450 | 1390 | 1120 | 353 | 423 | 1360 | 874 | TGI (SK-MEL-28): 1010 nM; TGI (A549): 1220 nM; GI50 (A549): 1320 nM; TGI (DU-145): 1120 nM; GI50 (DU-145; read-out: GI50): 1210 nM; GI50 [1]: 521 nM; GI50 ([1]; read-out: GI50): 627 nM; GI50 (PANC-1): 5380 nM; TGI (PANC-1): 4940 nM; GI50 [2]: 1040 nM; TGI [2]: 934 nM; GI50 (HeLa): 1210 nM; TGI (HeLa): 945 nM; GI50 [3]: 565 nM; GI50 ([3]; read-out: GI50): 997 nM; GI50 (K562): 431 nM; TGI (K562): 1510 nM
3 | C/C=C1\NC(=O)[C@H](Cc2ccccc2)NC(=O)[C@@H](C(C)C)NC(=O)[C@@H]([C@H](C)CC)NC(=O)[C@H](NC(=O)[C@H](NC(=O)[C@H](CCCN)NC(=O)[C@H]2CCCN2C(=O)[C@H](NC(=O)[C@@H](NC(=O)[C@@H](NC(=O)[C@H](NC(=O)Cc2cc(F)cc(F)c2)C(C)C)[C@@H](C)O)C(C)C)C(C)C)[C@H](C)CC)[C@H](C)OC(=O)[C@H](C(C)C)NC1=O | 1400 | 1120 | 1600 | 520 | 2200 | 1650 | 3140 | 1490 | 2460 | 1290 | 1010 | 556 | 426 | 2370 | 1490 | 2340 | 794 | 1480 | 1710 | 1270 | TGI (SK-MEL-28): 2930 nM; TGI (A549): 1350 nM; GI50 (A549): 1620 nM; TGI (DU-145): 3690 nM; GI50 (DU-145; read-out: GI50): 1840 nM; GI50 [1]: 679 nM; GI50 ([1]; read-out: GI50): 889 nM; GI50 [2]: 2020 nM; TGI [2]: 2960 nM; GI50 (HeLa): 1410 nM; TGI (HeLa): 1350 nM; GI50 [3]: 692 nM; GI50 ([3]; read-out: GI50): 1370 nM
4 | C/C=C1\NC(=O)[C@H](Cc2ccccc2)NC(=O)[C@@H](C(C)C)NC(=O)[C@@H]([C@H](C)CC)NC(=O)[C@H](NC(=O)[C@H](NC(=O)[C@H](CCCC[N+](C)(C)C)NC(=O)[C@H]2CCCN2C(=O)[C@H](NC(=O)[C@@H](NC(=O)[C@@H](NC(=O)[C@H](NC(=O)CC[C@@H](C)CC)C(C)C)[C@@H](C)O)C(C)C)C(C)C)[C@H](C)CC)[C@H](C)OC(=O)[C@H](C(C)C)NC1=O | 863 | 1120 | 880 | 446 | 347 | 1060 | 1060 | 1060 | 2440 | 859 | 689 | 476 | 391 | 2340 | 369 | 1110 | 361 | 353 | 363 | 372 | GI50 (SK-MEL-28): 979 nM; TGI (A549): 1240 nM; GI50 (A549): 1390 nM; GI50 (DU-145): 948 nM; GI50 (DU-145; read-out: GI50): 1020 nM; GI50 [1]: 532 nM; GI50 ([1]; read-out: GI50): 639 nM; GI50 (PANC-1): 4160 nM; TGI (PANC-1): 4730 nM; GI50 [2]: 1110 nM; TGI [2]: 979 nM; GI50 (HeLa): 943 nM; TGI (HeLa): 809 nM; GI50 (HT-29): 786 nM; TGI (HT-29): 754 nM; GI50 [3]: 470 nM; GI50 ([3]; read-out: GI50): 612 nM; GI50 (K562): 1840 nM; TGI (K562): 3310 nM
5 | C/C=C1\NC(=O)[C@H](Cc2ccccc2)NC(=O)[C@@H](C(C)C)NC(=O)[C@@H]([C@H](C)CC)NC(=O)[C@H](NC(=O)[C@H](NC(=O)[C@H](CCCN)NC(=O)[C@H]2CCCN2C(=O)[C@H](NC(=O)[C@@H](NC(=O)[C@@H](NC(=O)[C@H](NC(=O)CCCNC(=N)N)C(C)C)[C@@H](C)O)C(C)C)C(C)C)[C@H](C)CC)[C@H](C)OC(=O)[C@H](C(C)C)NC1=O | 1430 | 1890 | 1630 | 695 | 4740 | 3930 | 3200 | 1520 | 2510 | 1310 | 1030 | 877 | 624 | 2410 | 2750 | – | – | – | – | – | –
6 | C/C=C1\NC(=O)[C@H](Cc2ccccc2)NC(=O)[C@@H](C(C)C)NC(=O)[C@@H]([C@H](C)CC)NC(=O)[C@H](NC(=O)[C@H](NC(=O)[C@H](CCCN)NC(=O)[C@H]2CCCN2C(=O)[C@H](NC(=O)[C@@H](NC(=O)[C@@H](NC(=O)[C@H](NC(=O)CCCC(C)C)C(C)C)[C@@H](C)O)C(C)C)C(C)C)[C@H](C)CC)CNC(=O)[C@H](C(C)C)NC1=O | 1460 | 1930 | 1670 | 710 | 4840 | – | – | 1550 | 2560 | 1340 | 1050 | 895 | 637 | 2460 | 2810 | – | 11500 | 9550 | 8040 | 8660 | –
7 | C/C=C1\NC(=O)[C@H](Cc2ccccc2)NC(=O)[C@@H](C(C)C)NC(=O)[C@@H]([C@H](C)CC)NC(=O)[C@H](NC(=O)[C@H](NC(=O)[C@H](CCCN)NC(=O)[C@H]2CCCN2C(=O)[C@H](NC(=O)[C@H](C)NC(=O)[C@@H](NC(=O)[C@H](NC(=O)CCCC(C)C)C(C)C)[C@@H](C)O)C(C)C)[C@H](C)CC)[C@H](C)OC(=O)[C@H](C(C)C)NC1=O | 1470 | 1940 | 1680 | 599 | 2990 | 2800 | 3300 | 1570 | 2580 | 1350 | 1060 | 665 | 533 | 2480 | 2170 | 3450 | 2680 | 2830 | 2960 | 3250 | TGI (SK-MEL-28): 3070 nM; TGI (A549): 4310 nM; GI50 (A549): 3730 nM; TGI (DU-145): 3870 nM; GI50 (DU-145; read-out: GI50): 3900 nM; GI50 [1]: 863 nM; GI50 ([1]; read-out: GI50): 1250 nM; GI50 [2]: 3270 nM; TGI [2]: 3100 nM; GI50 (HeLa): 3100 nM; TGI (HeLa): 2830 nM; GI50 [3]: 934 nM; GI50 ([3]; read-out: GI50): 2000 nM; GI50 (K562): 4320 nM; TGI (K562): 4930 nM
